The Ki is the dissociation constant of the complex between target and ligand, obtained from inhibition or displacement.

Experimental findings from article PMC2574997 (Journal of medicinal chemistry, 2008) are described below.

The target in series [1] is PKCα (Mus musculus, UniProt P20444). Nature of the series: Competition with [3H]PDBU binding to PKCα. The settings on record: for Ratio Ki crude/Ki pure: relative to unresolved library E/Z mixture. The procedure, abridged: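 Partially purified mouse PKCα; test compound in DMSO competed with [3H]PDBU. Pure compounds ran 6–7 ligand concentrations; ID50 from sigmoidal fit; Ki = ID50/(1+L/Kd). Crude library mixtures (unresolved E/Z) were tested at a single 1 μM, with Ki calculated from that concentration. The ratio compares crude with pure Ki. Triplicates per concentration; ≥3 independent experiments; mean ± SEM.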

The subject of series [2] is α-secretase. Nature of the series: α-Secretase activation, secreted sAPPα by immunoblot densitometry in W4 cells. The settings on record: crude sample or control, 1 μM. The series is classed as cell-based, rat. (In western blotting, separated proteins are transferred to a membrane and probed.)
The subject of series [3] is AP-1. Nature of the series: AP-1 luciferase assay. The note with it: pure DAG-lactone 100 ng/mL, 18 h, normalized to TPA 10 ng/mL; L2-C11: both E- and Z-isomers. The series is classed as cell-based, Balb/C.
In series [4] the test system is JB6 cells. In words: Anchorage independent transformation in soft agar. It counts as cell-based, Balb/C. The note with it: DAG-lactone 100 ng/mL, 14 days, normalized to TPA 10 ng/mL; L2-C11: both E- and Z-isomers. In outline: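 JB6 cells (10^4) suspended in 0.33% top agar containing DMSO, TPA (10 ng/mL) or test compound (100 ng/mL), layered over 0.5% bottom agar also containing compound. Anchorage-independent colonies counted after 14 days by automated image analysis; colonies >8 cells scored as transformed. Four independent plates seeded. Mean colony number reported relative to TPA as 100%.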

Series [5] deals with LNCaP cells. Nature of the series: Apoptosis and radiosensitization in LNCaP cells. The series is classed as cell-based, human. The note with it: 10 and 20 μM, 16 h pretreatment, 24 h post radiation (20 Gy). In outline:
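LNCaP human prostate cancer cells were grown at 37°C, 5% CO2 in RPMI-1640 with 10% FCS, 2 mM L-glutamine, antibiotics and 10 mM HEPES (pH 7.2). FCS was replaced by 0.2% human albumin 24 h before the experiment. Cells were pretreated 16 h with test compound (10 or 20 μM), then irradiated (20 Gy). They were fixed 24 h later and stained with bis-benzimide. Cells with ≥3 apoptotic bodies were scored apoptotic by fluorescence microscopy. Mean of two experiments ± standard deviation.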

Series [6] deals with GFP-tagged PKCα, β, δ and ε. In words: Translocation of GFP-tagged PKC isoforms in CHO cells. It counts as cell-based, Chinese hamster. The settings on record: living CHO cells, 300 nM, confocal microscopy. The procedure, abridged:
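PKC isoforms were subcloned into a modified pEGFP-N1 plasmid to give GFP-tagged proteins, which were over-expressed in CHO cells. Localization was followed in real time by confocal microscopy before and after ligand treatment, with membrane translocation from cytosol taken as activation.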

Series [7] deals with MCF-10A cells. In words: Cellular motility assay. It counts as cell-based, human. The settings on record: pure compounds, dose response, total area, 20 h.
Where [8] appears, read: Library 1, pure sample = E-isomer.
The mark [9] stands for this setting: Library 2, pure sample = E-isomer.
[10] abbreviates: Library 1, pure sample = Z-isomer.

Read-outs that look alike come from different tables or passages of the source.

Consider `COc1ccc(/C=C2\CC(CO)(COC(=O)c3c(C(C)C)cc(C(C)C)cc3C(C)C)OC2=O)cc1` (centres unmarked) [L1-F12, (E)-{2-(Hydroxymethyl)-4-[(4-methoxyphenyl)methylene]-5-oxo-2-2,3-dihydrofuryl}methyl 2,4,6-tris(methylethyl)benzoate], for which the “Ratio Ki crude/Ki pure” value in series [1] (setting [8]) was determined as 24.6. The same measure, in the same setting: the value for `CCCCC(CC)C(=O)OCC1(CO)C/C(=C\c2ccc(N(C)C)cc2)C(=O)O1` (centres unmarked) [L1-E2, (E)-(4-{[4-(Dimethylamino)phenyl]methylene}-2-(hydroxymethyl)-5-oxo-2-2,3-dihydrofuryl)methyl 2-ethylhexanoate] was 7.4. For the compound `COc1ccc(C(=O)OCC2(CO)C/C(=C\c3ccc(N(C)C)cc3)C(=O)O2)cc1` (centres unmarked) [L1-E6, (E)-(4-{[4-(Dimethylamino)phenyl]methylene}-2-(hydroxymethyl)-5-oxo-2-2,3-dihydrofuryl)methyl 4-methoxybenzoate], the “Ratio Ki crude/Ki pure” value in series [1] (setting [8]) is given as 8.7. The “α-secretase activity (sAPPα) relative to untreated cells (100%)” value in series [2] is listed as 177%. On to `COc1ccc(C(=O)OCC2(CO)C/C(=C\c3ccc([N+](=O)[O-])cc3)C(=O)O2)cc1` (centres unmarked) [L1-H6, (E)-{2-(Hydroxymethyl)-4-[(4-nitrophenyl)methylene]-5-oxo-2-2,3-dihydrofuryl}methyl 4-methoxybenzoate], for which, in series [1] (setting [8]), the “Ratio Ki crude/Ki pure” value turned out to be 2.7. For the compound `CCCC(CCC)C(=O)OCC1(CO)C/C(=C\c2ccc(F)cc2)C(=O)O1` (centres unmarked) [L2-B7, (E)-{4-[(4-Fluorophenyl)methylene]-2-(hydroxymethyl)-5-oxo-2-2,3-dihydrofuryl}methyl 2-propylpentanoate], in series [1] (setting [9]), the “Ratio Ki crude/Ki pure” value was 3.0. In addition, in series [3], the “AP-1 activation (AP-1 dependent luciferase activity)” value (shortened to “AP-1 activation”) is on record as “very strong AP-1 transcription factor activation”. Further, in series [4], the “transforming activity (anchorage independent colonies)” value (shortened to “transforming activity”) was “minimal transforming properties”. The induction of apoptosis result in series [5] is listed as “induction of apoptosis”. As to `CCCCC(/C=C1/CC(CO)(COC(=O)c2ccc(N(C)C)cc2)OC1=O)CC` (centres unmarked) [L1-B5, (Z)-[4-(2-Ethylhexylidene)-2-(hydroxymethyl)-5-oxo-2-2,3-dihydrofuryl]methyl 4-(dimethylamino)benzoate], the “Ratio Ki crude/Ki pure” value in series [1] (setting [10]) turned out to be 3.4. In the case of `CC(C)C(=O)OCC1(CO)C/C(=C/c2ccccc2C(F)(F)F)C(=O)O1` (centres unmarked) [L2-A1, (Z)-(2-(Hydroxymethyl)-5-oxo-4-{[2-(trifluoromethyl)phenyl]-methylene}-2-2,3-dihydrofuryl)methyl 2-methylpropanoate], the “Ratio Ki crude/Ki pure” value in series [1] (Library 2, pure sample = Z-isomer) is on record as 0.51. Take `CC(C)(C)C(=O)OCC1(CO)C/C(=C\c2ccc(F)c(Cl)c2)C(=O)O1` (centres unmarked) [L2-F10, (E)-{4-[(3-Chloro-4-fluorophenyl)methylene]-2-(hydroxymethyl)-5-oxo-2-2,3-dihydrofuryl}methyl 2,2-dimethylpropanoate]: in series [1] (setting [9]), the “Ratio Ki crude/Ki pure” value is reported as 1.8. Same read-out and setting: the same measure for `CCCC(CCC)C(=O)OCC1(CO)C/C(=C\c2ccc(F)c(Cl)c2)C(=O)O1` (centres unmarked) [L2-B10, (E)-{4-[(3-Chloro-4-fluorophenyl)methylene]-2-(hydroxymethyl)-5-oxo-2-2,3-dihydrofuryl}methyl 2-propylpentanoate]: 3.8. As to `CCCCC(CC)C(=O)OCC1(CO)C/C(=C\c2ccc(Cl)cc2)C(=O)O1` (centres unmarked) [L2-C8, (E)-{4-[(4-Chlorophenyl)methylene]-2-(hydroxymethyl)-5-oxo-2-2,3-dihydrofuryl}methyl 2-ethylhexanoate], in series [1] (setting [9]), the “Ratio Ki crude/Ki pure” value amounted to 4.3. For the same compound, in series [3], the “AP-1 activation” value is on record as “able to induce AP-1 activation”. Moreover, in series [4], the “transforming activity” value is “significant transforming activity”. In the case of `O=C1OC(CO)(COC(=O)c2ccc([N+](=O)[O-])cc2)C/C1=C\c1ccc([N+](=O)[O-])cc1` (centres unmarked) [L1-H8, (E)-{2-(Hydroxymethyl)-4-[(4-nitrophenyl)methylene]-5-oxo-2-2,3-dihydrofuryl}methyl 4-nitrobenzoate], the “Ratio Ki crude/Ki pure” value in series [1] (setting [8]) was 5.2. With `CCCCC(CC)C(=O)OCC1(CO)C/C(=C\c2ccc(F)c(Br)c2)C(=O)O1` (centres unmarked) [L2-C12, (E)-{4-[(3-Bromo-4-fluorophenyl)methylene]-2-(hydroxymethyl)-5-oxo-2-2,3-dihydrofuryl}methyl 2-ethylhexanoate], the “Ratio Ki crude/Ki pure” value in series [1] (setting [9]) is 2.9. Moreover, in series [6], the “translocation of PKC isozymes α, β, δ and ε” value is listed as “translocated very quickly”. The “induction of cell motility” value in series [7] is “induced cell motility”. Turning to `CCC(C(=O)OCC1(CO)C/C(=C\c2ccc(-c3ccc(C(F)(F)F)cc3)cc2)C(=O)O1)c1ccccc1` (centres unmarked) [L2-D6, (E)-[2-(Hydroxymethyl)-5-oxo-4-({4-[4-(trifluoromethyl)phenyl]phenyl}methylene)-2-2,3-dihydrofuryl]methyl 2-phenylbutanoate], the “Ratio Ki crude/Ki pure” value in series [1] (setting [9]) was found to be 5.8. Besides, in series [7], the “induction of cell motility” value was “mimics L2-C12 in terms of inducing cell motility”.

For the compound “(E)-{4-[(3-Chloro-4-fluorophenyl)methylene]-2-(hydroxymethyl)-5-oxo-2-2,3-dihydrofuryl}methyl 2-propylpentanoate [L2-B11]”, the “Ratio Ki crude/Ki pure” value in series [1] (setting [9]) is reported as 6.3. In addition, in series [1] (read-out: Pure Sample Ki, Library 2 pure compound, E-isomer), the Ki was 3.38 ± 0.15 nM. `CCCC(CCC)C(=O)OCC1(CO)C/C(=C\c2ccc(C(F)(F)F)cc2)C(=O)O1` (centres unmarked) [L2-B4, (E)-(2-(Hydroxymethyl)-5-oxo-4-{[4-(trifluoromethyl)phenyl]methylene}-2-2,3-dihydrofuryl)methyl 2-propylpentanoate]: the “Ratio Ki crude/Ki pure” value in series [1] (setting [9]) was 5.6. For the same compound, the “AP-1 activation” value in series [3] was “very strong AP-1 transcription factor activation”. Further, the “transforming activity” value in series [4] is “minimal transforming properties”. The induction of apoptosis entry in series [5] is reported as “induction of apoptosis”. For the compound `CCCCCC/C=C1/CC(CO)(COC(=O)c2c(C(C)C)cc(C(C)C)cc2C(C)C)OC1=O` (centres unmarked) [L1-A12, (Z)-[4-Heptylidene-2-(hydroxymethyl)-5-oxo-2-2,3-dihydrofuryl]methyl 2,4,6-tris(methylethyl)benzoate], the “Ratio Ki crude/Ki pure” value in series [1] (setting [10]) is on record as 50.4. Compound `CCCC(CCC)C(=O)OCC1(CO)C/C(=C\c2ccc(F)c(Br)c2)C(=O)O1` (centres unmarked) [L2-B12, (E)-{4-[(3-Bromo-4-fluorophenyl)methylene]-2-(hydroxymethyl)-5-oxo-2-2,3-dihydrofuryl}methyl 2-propylpentanoate] returned a Ki in series [1] of about 2 nM. The “Ratio Ki crude/Ki pure” value in series [1] (setting [9]) turned out to be 3.0. Also, the “induction of cell motility” value in series [7] is recorded as “very weak effect on cell motility”. On to `COc1ccc(/C=C2\CC(CO)(COC(=O)c3c(C)cc(C)cc3C)OC2=O)cc1` (centres unmarked) [L1-F11, (E)-{2-(Hydroxymethyl)-4-[(4-methoxyphenyl)methylene]-5-oxo-2-2,3-dihydrofuryl}methyl 2,4,6-trimethylbenzoate], for which the “Ratio Ki crude/Ki pure” value in series [1] (setting [8]) was determined as 32.0.

Take `COc1ccc(/C=C2\CC(CO)(COC(=O)c3ccc(OC)cc3)OC2=O)cc1` (centres unmarked) [L1-F6, (E)-{2-(Hydroxymethyl)-4-[(4-methoxyphenyl)methylene]-5-oxo-1-2,3-dihydrofuryl}methyl 4-methoxybenzoate]: the “Ratio Ki crude/Ki pure” value in series [1] (setting [8]) worked out at 2.6.

Consider `CN(C)c1ccc(/C=C2\CC(CO)(COC(=O)c3ccc([N+](=O)[O-])cc3)OC2=O)cc1` (centres unmarked) [L1-E8, (E)-(4-{[4-(Dimethylamino)phenyl]methylene}-2-(hydroxymethyl)-5-oxo-2-2,3-dihydrofuryl)methyl 4-nitrobenzoate], for which the “Ratio Ki crude/Ki pure” value in series [1] (setting [8]) is on record as 5.8. On the same count and under the same terms, the same measure for `CN(C)c1ccc(/C=C2\CC(CO)(COC(=O)c3ccc(N(C)C)cc3)OC2=O)cc1` (centres unmarked) [L1-E5, (E)-(4-{[4-(Dimethylamino)phenyl]methylene}-2-(hydroxymethyl)-5-oxo-2-2,3-dihydrofuryl)methyl 4-(dimethylamino)benzoate]: 10.6. `CCCCC(/C=C1/CC(CO)(COC(=O)c2ccc([N+](=O)[O-])cc2)OC1=O)CC` (centres unmarked) [L1-B8, (Z)-[4-(2-Ethylhexylidene)-2-(hydroxymethyl)-5-oxo-2-2,3-dihydrofuryl]methyl 4-nitrobenzoate]: the “Ratio Ki crude/Ki pure” value in series [1] (setting [10]) was 1.4. As to `COc1ccc(/C=C2\CC(CO)(COC(=O)c3ccc(N(C)C)cc3)OC2=O)cc1` (centres unmarked) [L1-F5, (E)-{2-(Hydroxymethyl)-4-[(4-methoxyphenyl)methylene]-5-oxo-1-2,3-dihydrofuryl}methyl 4-(dimethylamino)benzoate], the “Ratio Ki crude/Ki pure” value in series [1] (setting [8]) turned out to be 7.5.
